Data reported in ChEMBL document CHEMBL5154715, “Phenolic Lipids Derived from Cashew Nut Shell Liquid to Treat Metabolic Diseases” (J Med Chem, 2022).
Calls of active or inactive are those of the source. The calls are words filed in the database; no cut-off is given here.

Key:
[1] = Metabolic stability in C57BL/6 mouse liver microsomes assessed as parent compound remaining incubated for 120 mins; assay type: ADME, Microsome; conditions: read-out: Stability
[2] = target: T1, Peroxisome proliferator-activated receptor alpha (Homo sapiens) (UniProt Q07869); experiment: Agonist activity at human PPARalpha transfected in HEK293 cells assessed as relative luciferase unit at 50 uM measured after 16 hrs by luciferase reporter gene assay; assay type: cell-based; conditions: filed as agonist
T1 sequence (whole entry): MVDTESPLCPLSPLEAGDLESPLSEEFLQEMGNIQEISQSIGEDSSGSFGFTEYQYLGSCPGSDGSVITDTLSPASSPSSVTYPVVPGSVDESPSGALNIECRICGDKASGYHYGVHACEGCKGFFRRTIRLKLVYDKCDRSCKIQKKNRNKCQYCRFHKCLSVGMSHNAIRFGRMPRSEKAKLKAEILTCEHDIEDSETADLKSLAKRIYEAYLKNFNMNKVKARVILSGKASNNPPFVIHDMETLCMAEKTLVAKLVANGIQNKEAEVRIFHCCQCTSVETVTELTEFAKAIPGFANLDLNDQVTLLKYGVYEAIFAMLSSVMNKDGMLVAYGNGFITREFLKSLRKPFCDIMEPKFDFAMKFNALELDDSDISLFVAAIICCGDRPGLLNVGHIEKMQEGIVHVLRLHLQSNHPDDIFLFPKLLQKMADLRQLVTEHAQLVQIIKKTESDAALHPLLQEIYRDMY
Summary of the method: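 GAL4-hPPAR (α or γ) plus UAS-luciferase and β-galactosidase transiently co-transfected into HEK293 cells, then treated with 50 μM compound for 16 h. RLU = luciferase/β-galactosidase × time, vehicle (DMSO) set to 1. Mean ± SD, N = 3; one-way ANOVA with Holm–Šidák vs vehicle.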

[3] = target: T2, Peroxisome proliferator-activated receptor alpha (Homo sapiens, UniProt Q07869); experiment: Agonist activity at human PPARalpha expressed in HEK293 cells by luciferase/beta-galactosidase reporter gene assay; assay type: cell-based
T2 sequence (Q07869 whole entry): T1 sequence (whole entry)
Summary of the method: (§1)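 HEK293 cells in charcoal-stripped FBS, calcium phosphate co-transfected with GAL4-hPPAR LBD fusion, UAS-luciferase and β-galactosidase. Ligand added 6–8 h post transfection, full dose–response, harvested 14–16 h later. Luciferase normalized to β-galactosidase.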

[4] = target: T3, Peroxisome proliferator-activated receptor delta (Homo sapiens) (UniProt Q03181)
T3 sequence (whole entry): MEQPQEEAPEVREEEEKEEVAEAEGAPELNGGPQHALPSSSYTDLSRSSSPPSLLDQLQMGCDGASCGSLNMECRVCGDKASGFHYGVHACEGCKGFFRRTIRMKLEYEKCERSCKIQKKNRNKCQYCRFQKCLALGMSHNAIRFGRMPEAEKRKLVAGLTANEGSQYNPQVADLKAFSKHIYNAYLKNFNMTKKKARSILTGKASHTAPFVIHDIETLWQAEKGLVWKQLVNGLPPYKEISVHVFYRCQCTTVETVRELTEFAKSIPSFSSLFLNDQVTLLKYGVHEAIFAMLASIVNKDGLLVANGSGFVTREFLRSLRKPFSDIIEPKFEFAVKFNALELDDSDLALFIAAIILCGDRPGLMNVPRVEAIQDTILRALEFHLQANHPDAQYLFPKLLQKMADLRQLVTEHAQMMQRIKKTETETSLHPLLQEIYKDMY

[5] = target: T4, Peroxisome proliferator-activated receptor gamma (Homo sapiens) (UniProt P37231); experiment: Stabilization of human PPARgamma LBD assessed as change in melting temperature at 50 uM by thermal shift assay
T4 sequence (whole entry): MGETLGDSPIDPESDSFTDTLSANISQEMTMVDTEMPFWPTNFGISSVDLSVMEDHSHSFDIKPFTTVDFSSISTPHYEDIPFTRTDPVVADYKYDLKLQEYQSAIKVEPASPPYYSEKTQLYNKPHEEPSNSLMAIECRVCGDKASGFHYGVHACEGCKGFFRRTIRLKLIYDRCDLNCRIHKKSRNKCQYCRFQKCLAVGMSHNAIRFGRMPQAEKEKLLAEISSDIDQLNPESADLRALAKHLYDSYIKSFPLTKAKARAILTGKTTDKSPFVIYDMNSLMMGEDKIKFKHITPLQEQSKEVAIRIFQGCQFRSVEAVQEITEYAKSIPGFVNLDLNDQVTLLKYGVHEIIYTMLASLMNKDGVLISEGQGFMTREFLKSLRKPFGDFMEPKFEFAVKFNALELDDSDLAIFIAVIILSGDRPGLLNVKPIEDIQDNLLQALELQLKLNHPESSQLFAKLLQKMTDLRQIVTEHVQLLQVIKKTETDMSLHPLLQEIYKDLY

[6] = target: T3, Peroxisome proliferator-activated receptor delta (Homo sapiens); experiment: Stabilization of human PPARdelta LBD assessed as change in melting temperature at 50 uM by thermal shift assay
[7] = target: T5, Peroxisome proliferator-activated receptor gamma (Homo sapiens, UniProt P37231); experiment: Agonist activity at human PPARgamma expressed in HEK293 cells by luciferase/beta-galactosidase reporter gene assay; assay type: cell-based; summary of the method: as §1
T5 sequence (P37231 whole entry): T4 sequence (whole entry)

[8] = target: T6, Peroxisome proliferator-activated receptor alpha (Mus musculus) (UniProt P23204); experiment: Agonist activity at human PPARalpha in mouse hepatocytes assessed as induction of Fgf21 mRNA expression at 50 uM incubated for 16 hrs by quantitative real-time PCR analysis; assay type: cell-based; conditions: Hepatocyte, filed as agonist
T6 sequence (whole entry): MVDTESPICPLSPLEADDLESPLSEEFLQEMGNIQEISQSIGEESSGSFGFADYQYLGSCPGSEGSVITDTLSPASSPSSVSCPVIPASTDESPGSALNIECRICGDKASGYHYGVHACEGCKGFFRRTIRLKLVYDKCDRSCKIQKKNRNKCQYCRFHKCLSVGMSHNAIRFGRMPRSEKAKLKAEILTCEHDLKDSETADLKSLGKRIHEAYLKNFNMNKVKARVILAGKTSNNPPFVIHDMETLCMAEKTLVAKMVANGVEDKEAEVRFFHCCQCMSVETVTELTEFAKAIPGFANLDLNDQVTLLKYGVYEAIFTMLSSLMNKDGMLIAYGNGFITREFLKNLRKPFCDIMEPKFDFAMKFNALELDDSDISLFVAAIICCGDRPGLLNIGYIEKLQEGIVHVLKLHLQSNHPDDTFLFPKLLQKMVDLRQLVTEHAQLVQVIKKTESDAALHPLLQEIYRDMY
Summary of the method: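 Collagenase-perfused mouse primary hepatocytes from WT mice, plated 2 h in attachment medium, overnight in M199 with 5% charcoal-stripped FBS and 1 nM insulin. Treated next day in serum-free M199 with 50 μM compound for 16 h. RNA qPCR (SYBR Green), comparative Ct method.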

Danio rerio = experiment: In vivo agonist activity at human GFP-tagged PPARalpha in transgenic zebrafish assessed as increase in GFP expression in brain at 0.7 uM measured after 14 hrs by microscopy
[9] = Apparent oral clearance in C57BL/6 mouse at 40 mg/kg, ip […] by LC-MS/MS analysis; assay type: ADME, organism-based; conditions: in vivo

Structure (SMILES)	remaining at 2 h [1] [%]	Activity [2]	EC50 [3] [nM]	EC50 ([4]; HEK293) [nM]	ΔTm [5] [°C]	ΔTm [6] [°C]	EC50 [7] [nM]	Activity [8]	EC50 ([4]; HEK293, filed as agonist) [nM]	Activity (Danio rerio)	CL/F [9] [mL/min/kg]
CCCCCCCCCCCCCCCc1cccc(OC(C)=O)c1C(=O)O	0	Active	2400	> 50000	4.4	12	–	–	–	–	–
CCCCCC/C=C\CCCCCCCc1cccc(OC(C)(C)C(=O)O)c1	90	Active	700	–	5.6	6.8	1780	Active	21000	Active	–
CCCCCCCCCCCCCCCc1cccc(OC(C)(C)C(=O)O)c1	79	Active	500	–	6.3	11.3	900	Active	33000	–	0.89
